Source: ChEMBL document CHEMBL4052614, “Novel 3',5'-diprenylated chalcones inhibited the proliferation of cancer cells in vitro by inducing cell apoptosis and arresting cell cycle phase” (Eur J Med Chem, 2017)
Activity calls are given as the source filed them. The rule behind the calls is not given here.

How the values were obtained:
PC-3 [1] = experiment: Induction of apoptosis in human PC3 cells assessed as early apoptotic cells at 5 umol/L after 48 hrs by annexin V-FITC/propidium iodide staining based flow cytometry (reference value: 4%); assay type: functional
K562 [2] = experiment: Growth inhibition of human K562 cells at 5 umol/L after 48 hrs by MTT assay relative to control; assay type: functional; conditions: K562, 48 h, read-out: GI
In short: (§1)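 Cells kept in DMEM/10% FBS at 37 °C, 5% CO2, seeded at 4×10^3–8×10^3 cells/well, 24 h attachment, then 48 h with compound at 5 µmol/L. MTT (5 mg/mL solution) added for 4 h at 37 °C, formazan taken up in DMSO, A490 read. Percent inhibition as mean ± SD of three independent experiments. Doxorubicin as positive control.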

MDA-MB-231 [3] = experiment: Potency index, ratio of compound effect to (E)-2-Hydroxy-4,4-dimethoxy-3,5-diprenylchalcone effect for growth inhibition of human MDA-MB-231 cells; assay type: functional
MDA-MB-231 [4] = experiment: Induction of morphological changes in human MDA-MB-231 cells assessed as increase in intracellular space at 5 umol/L after 48 hrs by inverted microscopic method; assay type: functional, cell-based
In short: (§2)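 Cells cultured in DMEM/10% FBS at 37 °C, 5% CO2. Exposed 48 h to 5 µmol/L compound alongside DMSO controls. Morphology (cell number, rounding, spacing, apoptotic bodies, spindle shape) observed under an inverted microscope with CCD camera.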

K562 [5] = experiment: Cell cycle arrest in human K562 cells assessed as decrease in G1 phase accumulation at 5 umol/L after 48 hrs by propidium iodide staining based flow cytometry; assay type: functional
In short: (§3)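 Cells grown in DMEM with 10% FBS and penicillin/streptomycin at 37 °C, 5% CO2, and passaged at least 3 times after thawing. Treated 48 h at 5 µmol/L, DMSO-treated controls. Harvested by trypsin, PBS-washed, fixed in ice-cold ethanol, blocked 1 h at 4 °C in 5% BSA/PBS, RNase 1 µg/mL 30 min at 37 °C, PI 20 µg/mL final. Phase percentages read from PI histograms. Mean ± SD, three independent experiments.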

MDA-MB-231 [6] = experiment: Induction of apoptosis in human MDA-MB-231 cells assessed as effect on cell adherence at 5 umol/L after 48 hrs by inverted microscopic method; assay type: functional, cell-based; in short: as §2
K562 [7] = experiment: Induction of morphological changes in human K562 cells assessed as increase in intracellular space at 5 umol/L after 48 hrs by inverted microscopic method; assay type: functional, cell-based; in short: as §2
MDA-MB-231 [8] = experiment: Induction of apoptosis in human MDA-MB-231 cells assessed as early apoptotic cells at 5 umol/L after 48 hrs by annexin V-FITC/propidium iodide staining based flow cytometry (reference value: 3%); assay type: functional
HEL [9] = experiment: Cell cycle arrest in HEL cells assessed as increase in G1 phase accumulation at 5 umol/L after 48 hrs by propidium iodide staining based flow cytometry; assay type: functional; conditions: Homo sapiens; in short: as §3
PC-3 [10] = experiment: Induction of apoptosis in human PC3 cells assessed as viable cells at 5 umol/L after 48 hrs by annexin V-FITC/propidium iodide staining based flow cytometry (reference value: 86.7%); assay type: functional; conditions: PC-3, 48 h, read-out: Activity
PC-3 [11] = experiment: Induction of apoptosis in human PC3 cells assessed as spindle like formation at 5 umol/L after 48 hrs by inverted microscopic method; assay type: functional, cell-based; in short: as §2
K562 [12] = experiment: Induction of apoptosis in human K562 cells assessed as early apoptotic cells at 5 umol/L after 48 hrs by annexin V-FITC/propidium iodide staining based flow cytometry (reference value: 4%); assay type: functional
MDA-MB-231 [13] = experiment: Cell cycle arrest in human MDA-MB-231 cells assessed as decrease in S phase accumulation at 5 umol/L after 48 hrs by propidium iodide staining based flow cytometric method; assay type: functional; in short: as §3
K562 [14] = experiment: Induction of morphological changes in human K562 cells assessed as increase in cell rounding at 5 umol/L after 48 hrs by inverted microscopic method; assay type: functional, cell-based; in short: as §2
HEL [15] = experiment: Induction of apoptosis in HEL cells assessed as viable cells at 5 umol/L after 48 hrs by annexin V-FITC/propidium iodide staining based flow cytometry (reference value: 93.1 to 94%); assay type: functional; conditions: Homo sapiens, read-out: Activity
PC-3 [16] = experiment: Potency index, ratio of compound effect to (E)-2-Hydroxy-4,4-dimethoxy-3,5-diprenylchalcone effect for growth inhibition of human PC3 cells; assay type: functional
PC-3 [17] = experiment: Induction of apoptosis in human PC3 cells assessed as late apoptotic cells at 5 umol/L after 48 hrs by annexin V-FITC/propidium iodide staining based flow cytometry (reference value: 4.7%); assay type: functional
PC-3 [18] = experiment: Cell cycle arrest in human PC3 cells assessed as decrease in S phase accumulation at 5 umol/L after 48 hrs by propidium iodide staining based flow cytometric method; assay type: functional; in short: as §3
PC-3 [19] = experiment: Induction of apoptosis in human PC3 cells assessed as effect on cell adherence at 5 umol/L after 48 hrs by inverted microscopic method; assay type: functional, cell-based; in short: as §2
HEL [20] = experiment: Potency index, ratio of compound effect to (E)-2-Hydroxy-4,4-dimethoxy-3,5-diprenylchalcone effect for growth inhibition of HEL cells; assay type: functional, Homo sapiens
HEL [21] = experiment: Induction of apoptosis in HEL cells assessed as early apoptotic cells at 5 umol/L after 48 hrs by annexin V-FITC/propidium iodide staining based flow cytometry (reference value: 2.6 to 4.2%); assay type: functional, Homo sapiens
HEL [22] = experiment: Cytotoxicity against HEL cells after 48 hrs by MTT assay; assay type: functional, cell-based; conditions: Homo sapiens
In short: (§4)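 Cells kept in DMEM/10% FBS at 37 °C, 5% CO2, seeded at 4×10^3–8×10^3 cells/well and left 24 h to adhere. Exposed 48 h to a range of concentrations. MTT (5 mg/mL solution) added for 4 h at 37 °C, formazan dissolved in DMSO, absorbance read at 490 nm. IC50 derived from concentration–inhibition relation. Doxorubicin as positive control.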

PC-3 [23] = experiment: Growth inhibition of human PC3 cells at 5 umol/L after 48 hrs by MTT assay relative to control; assay type: functional; conditions: PC-3, 48 h, read-out: GI; in short: as §1
K562 [24] = experiment: Cytotoxicity against human K562 cells after 48 hrs by MTT assay; assay type: functional, cell-based; in short: as §4
MDA-MB-231 [25] = experiment: Growth inhibition of human MDA-MB-231 cells at 5 umol/L after 48 hrs by MTT assay relative to control; assay type: functional; conditions: MDA-MB-231, 48 h, read-out: GI; in short: as §1
K562 [26] = experiment: Potency index, ratio of compound effect to (E)-2-Hydroxy-4,4-dimethoxy-3,5-diprenylchalcone effect for growth inhibition of human K562 cells; assay type: functional
MDA-MB-231 [27] = experiment: Induction of morphological changes in human MDA-MB-231 cells assessed as reduction in number of apoptotic bodies at 5 umol/L after 48 hrs by inverted microscopic method
MDA-MB-231 [28] = experiment: Cytotoxicity against human MDA-MB-231 cells after 48 hrs by MTT assay; assay type: functional, cell-based; in short: as §4
PC-3 [29] = experiment: Induction of morphological changes in human PC3 cells assessed as increase in intracellular space at 5 umol/L after 48 hrs by inverted microscopic method; assay type: functional, cell-based
In short: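 PC3 cells were kept in DMEM with 10% FBS, penicillin and streptomycin at 37 °C under 5% CO2, and were passaged at least 3 times after thawing. Cells were seeded at 4 × 10^3 to 8 × 10^3 cells/well and left to adhere for 24 h. They were then exposed to 5 µmol/L compound for 48 h. Morphology was viewed by inverted microscope against DMSO-treated controls.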

COc1c(CC=C(C)C)cc(C(=O)/C=C/c2cccnc2)c(O)c1CC=C(C)C
Activity (PC-3 [1]): 1.8%
inhibition of growth at 5 µM (K562 [2]): 86.2%
Ratio (MDA-MB-231 [3]): 3 - 4
Activity (MDA-MB-231 [4]): Active
Activity (K562 [5]): Active
Activity (MDA-MB-231 [6]): Active
Activity (K562 [7]): Active
Activity (MDA-MB-231 [8]): 13.8%
Activity (HEL [9]): Active
viability at 5 µM (PC-3 [10]): 44.9%
Activity (PC-3 [11]): Active
Activity (K562 [12]): 10.1%
Activity (MDA-MB-231 [13]): Active
Activity (K562 [14]): Active
viability at 5 µM (HEL [15]): 82.4%
Ratio (PC-3 [16]): 3 - 4
Activity (PC-3 [17]): 42.7%
Activity (PC-3 [18]): Active
Activity (PC-3 [19]): Active
Ratio (HEL [20]): 3 - 4
Activity (HEL [21]): 5.6%
Activity (HEL [22]): Dose-dependent effect
IC50 (HEL [22]): 1850 nM
inhibition of growth at 5 µM (PC-3 [23]): 90.4%
Activity (K562 [24]): Dose-dependent effect
IC50 (K562 [24]; K562, 48 h): 2640 nM
inhibition of growth at 5 µM (MDA-MB-231 [25]): 83.4%
Ratio (K562 [26]): 3 - 4
Activity (MDA-MB-231 [27]): Active
Activity (MDA-MB-231 [28]): Dose-dependent effect
IC50 (MDA-MB-231 [28]; MDA-MB-231, 48 h): 3.14 µM
Activity (PC-3 [29]): Active
